Screening results (PubChem)
An excerpt weighted towards active compounds, which were near 2.1% of everything screened.
Runt-CBFb FRET: inhibitors of human RUNX1 Runt domain binding to CBFb | Q01196+Q13951 | Cerulean-Runt/Venus-CBFb FRET ratio 530/480, 1 h | inhibition, % at 20 µM | 220,000 tested, 0.46% active | AID 1496;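 active = inhibition over about 50% at 20 µM in the single-dose screen, limit read from the data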;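 note: 0% = DMSO wells and 100% = excess unlabeled CBFb competitor control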
Target sequence (Q01196 whole entry, looked up, the tested form may be a part): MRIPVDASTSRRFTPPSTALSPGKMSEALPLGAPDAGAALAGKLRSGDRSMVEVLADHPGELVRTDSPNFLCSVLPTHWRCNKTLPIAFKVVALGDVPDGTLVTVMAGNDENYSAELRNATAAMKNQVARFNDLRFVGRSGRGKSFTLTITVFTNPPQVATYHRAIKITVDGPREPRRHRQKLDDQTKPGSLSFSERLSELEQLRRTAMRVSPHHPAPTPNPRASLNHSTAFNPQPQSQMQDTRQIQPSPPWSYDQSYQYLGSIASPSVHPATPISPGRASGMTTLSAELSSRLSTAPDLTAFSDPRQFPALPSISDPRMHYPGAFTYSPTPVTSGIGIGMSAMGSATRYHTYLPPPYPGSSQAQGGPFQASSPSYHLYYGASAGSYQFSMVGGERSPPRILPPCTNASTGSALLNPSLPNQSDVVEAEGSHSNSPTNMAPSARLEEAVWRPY
Target sequence (Q13951 whole entry, looked up, the tested form may be a part): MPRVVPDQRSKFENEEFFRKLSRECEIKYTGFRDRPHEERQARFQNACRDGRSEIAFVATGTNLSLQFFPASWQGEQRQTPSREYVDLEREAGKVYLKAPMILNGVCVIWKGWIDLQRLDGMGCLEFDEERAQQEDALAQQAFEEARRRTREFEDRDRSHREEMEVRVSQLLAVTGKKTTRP
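Doses: 20 µM compound in 1% DMSO | Material: Cerulean-labeled Runt domain protein | Amount: Each fluorescent fusion protein 100 nM | Schedule: Two 1 h room-temperature incubations shielded from light | Measured by: FRET fluorescence | Evaluation: Loss of energy transfer signal | Controls: Unlabeled CBFb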
Hck-Nef inh: human Hck-Nef kinase inhibition | 220,000 tested, 0.68% active | AID 463187 | Recombinant Hck-YEEI plus Nef, Z-Lyte FRET kinase assay | inhibition, % at 20 µM | P08631;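 active = Hck-Nef kinase inhibition above about 50%, limit read from the data; inactive = inhibition below that limit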;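 note: 0% = DMSO with Hck plus Nef and 100% = Hck alone without Nef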
p-CIP stab down: compounds decreasing mouse p/CIP protein stability; Q05BA5; F442A p/CIP-EGFP cells, EGFP fluorescence, 16 h; decrease of EGFP signal, % at 10 µM; 290,000 tested, 0.01% active;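 active = EGFP signal decrease of at least 30% at 10 µM or well 3 SD below plate mean, unless failing retest; inactive = the rest, including hits failing retest or dose response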
Pemphigus Ab inh: blocks pemphigus antibody binding to human desmoglein-3. P32926. DSG3-coupled beads, scFv-anti-DSG3-GFP binding, flow cytometry; stronger effect = lower value. binding (percent of control), % at 10 µM. 310,000 tested, 0.48% active. AID 588358;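 active = binding more than 3 SD below its plate's average and above zero; inconclusive = below that plate limit but binding exactly zero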;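 note: hits lower antibody fragment binding to DSG3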
RanGTP-Impb inh: inhibitors of RanGTP-importin-beta interaction, primary screen, biochemical, FRET, CFP-Ran, YFP-importin-beta, homogeneous; AID 2216; inhibition, % (concentration not given with the values); cell-free CFP-Ran/YFP-importin-beta FRET ratio; 300,000 tested, 1.1% active;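 active = more than half of the replicate wells show a fall in the fluorescence ratio signal beyond about 16%, limit read from the data, passing the limit was not always enough; inconclusive = exactly half of the replicate wells pass the set limit; inactive = fewer than half of replicates pass the limit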;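 note: 0% = DMSO wells and 100% = Ran loaded with GDP instead of GTP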
Runt-SMMHC FRET: inhibitors of human RUNX1 Runt domain binding to CBFb-SMMHC | Cerulean-Runt/Venus-CBFb-SMMHC FRET ratio 530/480, 1 h | inhibition, % at 20 µM | 220,000 tested, 0.74% active | AID 1434;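 active = mean inhibition across duplicate retests at 20 µM reaching about 50%, limit read from the data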;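 note: 0% = DMSO wells and 100% = wells with excess untagged CBFb-SMMHC; inhibitors lower the FRET ratio by blocking Runt binding to CBFb-SMMHC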
Hck-Nef confirm: Hck-Nef kinase inhibition, confirmation; shares compounds with Hck-Nef inh; calls only at 10 µM; Recombinant Hck-YEEI:Nef, Z-Lyte FRET kinase assay; 1,300 tested, 28% active;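 active = average inhibition of at least 50%, with Z-scores no higher than 3 in both the phospho-tyrosine peptide and fluorescence counterscreens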
* hit, by the source's call; i = inactive; ? = inconclusive; · = no result shown; + = active, no number.

SMILES	Runt-CBFb FRET	Hck-Nef inh	p-CIP stab down	Pemphigus Ab inh	RanGTP-Impb inh	Runt-SMMHC FRET	Hck-Nef confirm
c1ccc(CNc2ccc(CNc3ncn[nH]3)cc2)cc1	1	0	-2	92	8	-4	·
COc1ccc(C2C3=C(CC(C)(C)CC3=O)N(C)C3=C2C(=O)CC(C)(C)C3)cc1	20	51*	5	104	137*	86*	i
Cc1ccc2cc(C#N)c(N3CCCN(S(=O)(=O)c4ccccc4)CC3)nc2c1	1	10	-4	·	?	1	·
COc1ccc2oc(C(=O)OCC(=O)NCc3ccc(OC)c(OC)c3)c(C)c2c1	·	·	·	100	·	·	·
Cn1cccc1/C=N\NC(=O)C1COc2ccc(C(C)(C)C)cc2O1 (configuration not stated)	·	·	0	24*	-1	·	·
Cc1c(C)c2cc(Cl)c(O)c(CN3CCCCC3)c2oc1=O	35	67*	-3	·	?	89*	i
COc1ccc(NC(=O)NCc2ccc3c(c2)OCO3)cc1	-2	5	-6	82*	-2	-2	·
CCOC(=O)N1CCN(CC(=O)Nc2nnc(C(F)(F)F)s2)CC1	·	·	-13	114	1	·	·
O=C(C1CCC(=O)N(C2CC2)C1)N1CCN(c2cccc(Cl)c2)CC1 (configuration not stated)	·	·	-6	101	6	·	·
CCOC(=O)CSC(=S)NC(=O)c1ccc(OC)cc1	-4	57*	8	96	0	7	i
Cc1cc(C(=O)CCC(=O)N(C)CC2COc3ccccc3O2)c(C)s1 (configuration not stated)	·	·	·	107	·	·	·
O=C(CN1C(=O)COc2ccccc21)NCCCN1CCCCC1	·	·	-3	?	-1	·	·
O=C1NC(=S)S/C1=C\C=C\c1ccc([N+](=O)[O-])o1	41	56*	-25	87	·	-9	+
Cc1sc(-n2c(C)cc(/C=C3\SC(=S)NC3=O)c2C)c(C#N)c1C	·	71*	-8	97	10	-4	i
Cc1ccc(C)n1Cc1ccc(C(=O)O)cc1	4	74*	-5	68*	·	2	i
Cc1ccc(N=C2NC(=O)/C(=C/C=C/c3ccco3)S2)cc1	2	97*	-22	119	2	-31	i
O=C1C=CC(O)(c2cc(=O)c3c(O)cc(O)cc3o2)C=C1	9	53*	-28	94	7	6	i
Cc1ccc(/C=C2/NC(=O)N(Cc3ccccc3)C2=O)o1	28	7	-6	109	-1	25	·
NC(=S)N/N=C/c1coc2c(ccc3ccccc32)c1=O	0	61*	3	102	-3	-1	+
COC(=O)c1sc(-c2ccc(C(C)(C)C)cc2)cc1NC(=O)c1ccccc1C(=O)O	-12	82*	-15	·	0	-11	+
Cc1cc(/C=C2\SC(=Nc3ccccc3)NC2=O)c(C)n1-c1ccc(S(N)(=O)=O)cc1	0	59*	-6	111	21*	-2	i
CCc1cccc(C)c1NC(=O)COC(=O)CSCc1ccccc1	·	·	·	124	·	·	·
O=c1oc2ccccc2c(O)c1/C=C1\C=Nc2ccccc21	3	11	-4	·	-3	-4	·
Nc1ccc(S(=O)(=O)Nc2nc3ccccc3o2)cc1	·	·	16	128	3	·	·
Cc1cccn2c(=O)c3cc(C#N)c(=N)n(Cc4cccnc4)c3nc12	·	3	·	104	·	·	·
SMILES	Runt-CBFb FRET	Hck-Nef inh	p-CIP stab down	Pemphigus Ab inh	RanGTP-Impb inh	Runt-SMMHC FRET	Hck-Nef confirm
O=C(NNc1cc(N2CCCC2)nc(N2CCCC2)n1)c1ccc([N+](=O)[O-])cc1	·	23	-16	99	-1	·	·
COC(C)(C)c1cc(C(C)(C)C)nc(N)n1	-2	102*	0	104	2	-3	i
COC(=O)CCC(=O)Nc1ccc(N=Nc2ccccc2)cc1	-1	0	-1	-11*	-2	-4	·
Cc1nc(-c2cccnc2)sc1C(=O)N/N=C/c1ccccc1Cl	6	47	-2	94	0	-2	·
O=C(/C=C/N1CCOCC1)c1ccc(-c2ccccc2)cc1	-1	66*	-3	85	0	-4	i
COC(=O)c1ccc(-c2sc3nc(N4CCOCC4)c4c(c3c2N)CCCC4)o1	6	2	-2	·	10	-1	·
Cc1cc(C(=O)O)ccc1-c1ccc(/C=C2\SC(=O)N(CC(=O)Nc3ccc4c(c3)OCO4)C2=O)o1	·	·	9	·	·	·	·
O=C(COC(=O)c1ccccc1SCC(=O)NC1CCS(=O)(=O)C1)NC1CCS(=O)(=O)C1 (configuration not stated)	0	-13	16	87	1	-3	·
O=C(CSc1nnc(SCc2ccccc2)s1)N/N=C/c1c[nH]c2ccccc12	·	95*	9	93	-7	-54	+
CCOC(=O)c1sc(Nc2nc3cc4c(cc3s2)OCO4)cc1C	-6	6	-2	96	13	-9	·
COC(=O)C1=CN(c2cc(C)cc(C)c2)C=C(C(=O)OC)C1c1ccc(OC)c(O)c1	·	·	-8	115	-2	·	·
COc1cc2c(cc1OC)C1(Nc3c-2c(C)nn3-c2ccccc2)C(=O)Nc2ccccc21 (configuration not stated)	3	6	-13	103	·	-3	·
COC(=O)c1ccccc1NC(=O)c1ccc2c(c1)C(=O)N(Cc1ccco1)C2=O	·	58*	·	105	?	·	i
Cc1nn(CCc2nn[nH]n2)c2nc(-c3ccc(C4CCCCC4)cc3)cc(C(F)(F)F)c12	5	71*	-6	122	0	-4	+
Cc1cc(C)n(-c2nc3ccccc3nc2N2CCN(S(=O)(=O)c3ccc(F)c(C)c3)CC2)n1	4	-1	-7	111	9	21	·
Clc1c(-c2ccccc2)nc2ccccn12	·	·	-1	109	-1	·	·
Cc1cccc(NS(=O)(=O)c2ccc(C(=O)N3CCCC3)cc2)c1C	·	·	·	100	3	·	·
